From article PMC10228170 (Journal of Pharmaceutical and Biomedical Analysis, 2023)
Like-named read-outs stand apart in the source and are kept apart here. Marks after values point to notes of the source that are not given here.

Assays:
[1] = type: in vivo; settings: rat
How it was run: (§1)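 Male Sprague-Dawley rats (200 ± 50 g) were fasted 12 h and anaesthetised with urethane 1 g/kg i.p. A blood probe (1.2 cm) sat in the jugular vein and a brain probe (0.7 cm) in the striatum (+0.2 AP, +3.0 ML, −7.5 DV from bregma). Both were perfused with ACD at 2.0 µL/min. Test compound 100 mg/kg i.v. via femoral vein. Dialysates collected every 20 min for 6 h; UHPLC-MS/MS (MRM); noncompartmental parameters; AUC ratios; n = 6.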

[2] = type: in vivo; settings: male, Sprague-Dawley, rat, iv, 100 mg/kg
How it was run: as §1

[3] = prodrug molnupiravir, metabolized to NHC in vivo; cited from earlier work
[4] = Pharmacokinetics of molnupiravir and NHC in rat blood and brain; type: in vivo; settings: for concentration at 140 min: intravenous
How it was run: as §1

[5] = male, Sprague-Dawley, blood (microdialysate), iv, 100 mg/kg
[6] = male, Sprague-Dawley, blood dialysate, iv, 100 mg/kg
[7] = male, Sprague-Dawley, brain (striatum microdialysate), iv, 100 mg/kg
[8] = male, Sprague-Dawley, brain (striatum) dialysate, iv, 100 mg/kg
[9] = brain (striatum microdialysate)
[10] = male, Sprague-Dawley, rat, blood (microdialysate), iv, 100 mg/kg
[11] = male, Sprague-Dawley, rat, brain (striatum microdialysate), iv, 100 mg/kg

CC(C)C(=O)OC[C@H]1O[C@@H](n2ccc(NO)nc2=O)[C@H](O)[C@@H]1O [Molnupiravir, molnupiravir]
MRT [1, 5]: 77 min | clearance [1, 5]: 0.958 ± 0.0768 L/h/kg | AUC [1, 6]: 110 µg·h/mL | Cmax [1, 6]: 199 ± 16.9 µg/mL | half-life [1, 6]: 132 ± 32 min | MRT [1, 7]: 238 min | Tmax [1, 7]: 40 min | AUC [1, 8]: 1.79 µg·h/mL | Cmax [1, 8]: 0.79 ± 0.22 µg/mL | half-life [1, 8]: 148 ± 34 min | AUCbrain/AUCblood (blood-to-brain transfer ratio) ([1]; molnupiravir 100 mg/kg i.v. + BNPP 50 mg/kg i.v.): 0.02 ± 0.004^a | AUC ([2]; blood (microdialysate)): 77.4 µg·h/mL | Cmax ([2]; blood (microdialysate)): 185 ± 18.7 µg/mL | MRT ([2]; blood (microdialysate)): 29 min | clearance ([2]; blood (microdialysate)): 1.3 ± 0.0396 L/h/kg | half-life ([2]; blood (microdialysate)): 35 ± 10 min | AUC [2, 9]: 0.755 µg·h/mL | MRT [2, 9]: 53 min | Tmax [2, 9]: 40 min | half-life [2, 9]: 68 ± 22 min | Cmax ([2]; brain (striatum) dialysate): 0.5 ± 0.09 µg/mL | bioavailability [3]: more than 90% | AUC [4, 10]: 57.2 µg·h/mL | Cmax [4, 10]: 192 ± 24.1 µg/mL | clearance [4, 10]: 1.92 ± 0.267 L/h/kg | half-life [4, 10]: 9 ± 2 min | concentration at 140 min ([4]; male, Sprague-Dawley, rat, blood dialysate, 100 mg/kg): 0.0492 µg/mL | MRT ([4]; male, Sprague-Dawley, rat, blood dialysate, iv, 100 mg/kg): 18 min | AUC [4, 11]: 0.318 µg·h/mL | Cmax [4, 11]: 0.39 ± 0.1 µg/mL | half-life [4, 11]: 10 ± 1 min | concentration at 140 min ([4]; male, Sprague-Dawley, rat, brain (striatum) dialysate, 100 mg/kg): 0.103 µg/mL | MRT ([4]; male, Sprague-Dawley, rat, brain (striatum) dialysate, iv, 100 mg/kg): 35 min | Tmax ([4]; male, Sprague-Dawley, rat, brain (striatum) dialysate, iv, 100 mg/kg, Tmax, rat brain, molnupiravir 100 mg/kg i.v. alone): 40 min | time of biotransformation of molnupiravir to NHC ([4]; rat blood, molnupiravir 100 mg/kg i.v.): ≤ 20 min | AUCbrain/AUCblood (blood-to-brain transfer ratio) ([4]; rat, molnupiravir 100 mg/kg i.v. alone): 0.005 ± 0.001^b
